Published values collected from several papers.
Each line is one published result; the experiments were not run side by side.
Target: Serine/threonine-protein kinase TAO3 (TAOK3, Homo sapiens, UniProt Q9H2K8)
Residues used in one study (Q9H2K8 1-898): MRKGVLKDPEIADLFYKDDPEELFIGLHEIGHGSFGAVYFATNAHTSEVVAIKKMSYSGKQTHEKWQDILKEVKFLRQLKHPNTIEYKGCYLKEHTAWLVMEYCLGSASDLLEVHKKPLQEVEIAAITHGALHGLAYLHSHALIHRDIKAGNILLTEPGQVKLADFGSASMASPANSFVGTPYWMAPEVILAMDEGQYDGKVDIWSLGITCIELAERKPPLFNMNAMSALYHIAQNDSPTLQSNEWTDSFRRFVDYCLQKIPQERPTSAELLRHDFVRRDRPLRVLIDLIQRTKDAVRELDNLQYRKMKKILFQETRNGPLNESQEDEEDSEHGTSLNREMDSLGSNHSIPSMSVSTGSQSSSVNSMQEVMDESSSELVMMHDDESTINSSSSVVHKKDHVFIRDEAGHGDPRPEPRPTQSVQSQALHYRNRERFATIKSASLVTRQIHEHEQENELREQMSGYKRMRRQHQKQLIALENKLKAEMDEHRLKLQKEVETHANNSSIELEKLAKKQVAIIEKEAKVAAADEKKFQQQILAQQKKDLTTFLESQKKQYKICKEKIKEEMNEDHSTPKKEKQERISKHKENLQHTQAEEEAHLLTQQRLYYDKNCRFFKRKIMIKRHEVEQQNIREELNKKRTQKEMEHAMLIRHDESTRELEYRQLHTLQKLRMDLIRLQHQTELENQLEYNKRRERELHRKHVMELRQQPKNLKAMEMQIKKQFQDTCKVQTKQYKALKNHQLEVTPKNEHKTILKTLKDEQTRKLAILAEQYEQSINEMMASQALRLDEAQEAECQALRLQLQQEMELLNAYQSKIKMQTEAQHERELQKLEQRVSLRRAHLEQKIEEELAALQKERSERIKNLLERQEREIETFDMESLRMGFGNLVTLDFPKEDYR

With `O=C(O)c1cc(-c2ccc(C3CCNCC3)cc2)c2ccc(-c3ccc(C(F)(F)F)cc3)cc2c1` the remaining binding was 100% (cell-free assay, competition with immobilised ligand; 1 µM).
For `O=C1Nc2ccc(Cl)cc2C1=Cc1cc(Cl)c(O)c(Cl)c1`, the remaining signal was 50.6% (cell-free assay; 0.5 µM).
`Cc1ccc(NC(=O)c2ccc(C)c(C(F)(F)F)c2)cc1C#Cc1nn(C2CCC(O)CC2)c2ncnc(N)c12` (centres unmarked) has a remaining signal of 2% (cell-free assay; 10 µM).
`CNC(=O)c1cc(Oc2ccc(NC(=O)Nc3ccc(Cl)c(C(F)(F)F)c3)cc2)ccn1` has an inhibition of 77% (enzyme activity, inhibitor; 0.3 µM).
With `CCC(=N\O)/C(C)=C/c1ccc(F)cc1` the remaining binding was 86% (cell-free assay, competition with immobilised ligand; 1 µM).
`Nc1ncnc2occ(-c3ccc(NC(=O)Nc4cc(C(F)(F)F)ccc4F)cc3)c12` gave a remaining signal of 0.05% (cell-free assay, inhibitor; 20 µM).
`CCN(CC)CCNC(=O)c1c(C)[nH]c(/C=C2\C(=O)Nc3ccc(F)cc32)c1C` has a remaining signal of 82.9% (cell-free assay; 0.5 µM).
With `CN(C)c1nccc(-c2cnn3ncccc23)n1` the remaining binding was 73% (binding; 1 µM).
The remaining activity of `Cc1ccc(C(=O)Nc2ccc(CN3CCN(C)CC3)c(C(F)(F)F)c2)cc1C#Cc1cnc2cccnn12` is reported as 28% (enzyme activity, inhibitor; 23.5 nM).
`Cc1ccc(Nc2nccc(N(C)c3ccc4c(C)n(C)nc4c3)n2)cc1S(N)(=O)=O` gave an inhibition of 60% (enzyme activity, inhibitor; 0.3 µM).
`CS(=O)(=O)CCNCc1ccc(-c2ccc3ncnc(Nc4ccc(OCc5cccc(F)c5)c(Cl)c4)c3c2)o1` has a remaining signal of 101% (cell-free assay; 0.5 µM).
`O=C(Nc1cnn(-c2csc(C(=O)NC3COC3)c2)c1)Nc1c(F)cccc1Cl` gave a remaining activity of 90.2% (enzyme activity, inhibitor; 5 µM).
`COc1ccc2c(c1)O[C@@H](c1ccc(OC)c(OC)c1)C[C@H]2NC(=O)C1(c2ccc3c(c2)OC(F)(F)O3)CC1` has a remaining binding of 91% (cell-free assay, competition with immobilised ligand; 1 µM).
With `CCCS(=O)(=O)Nc1ccc(F)c(C(=O)c2c[nH]c3ncc(-c4ccc(Cl)cc4)cc23)c1F` the inhibition was under 10% (enzyme activity, inhibitor; 1 µM).
With `O=C(O)[C@@H]1[C@@H](Cn2nnc3ccccc3c2=O)CC[C@H]1C(=O)c1ccc(OCCC2CCOCC2)cc1` the remaining binding was 100% (cell-free assay, competition with immobilised ligand; 1 µM).
`N#CCCc1ccc2c(c1)-c1[nH]c3ccc([N+](=O)[O-])cc3c1CC(=O)N2` has a remaining signal of 66% (cell-free assay; 0.5 µM).
For `CC1=C(C#N)C(c2ccc3c(c2)c(NC(=O)c2ccccc2C)nn3C)C(C#N)=C(C)N1`, the remaining binding was 80% (cell-free assay, competition with immobilised ligand; 1 µM).
With `CC(C)(C)c1nc2c(s1)c1nc(N)ncc1c1ccc(NS(=O)(=O)c3c(F)cccc3F)c(F)c12` the remaining activity was 87% (enzyme activity, inhibitor, radiometric; 1 µM).
For `CCCCN(CCCC)C(=O)CN1C[C@H](c2cc(OC)c3c(c2)OCO3)[C@@H](C(=O)O)[C@@H]1CC(C)(C)CCC`, the remaining binding was 63.2% (cell-free assay, competition with immobilised ligand; 1 µM).
`COc1cc2c(Nc3ccc(Br)cc3F)ncnc2cc1OCC1CCN(C)CC1` gave a remaining signal of 98.4% (cell-free assay; 0.5 µM).
The activity vs control of `Cc1cc(NC(=O)c2cccc3cc(-c4cccc5[nH]nc(N)c45)ccc23)ccc1F` is reported as 96% (enzyme activity, inhibitor; 0.1 µM).
The remaining binding of `CN(C)C(=O)Cn1cc(-c2nc(C3(c4ccc(-c5cnc(N)nc5)cc4)CC3)no2)cn1` is reported as 67% (cell-free assay, competition with immobilised ligand; 1 µM).
The inhibition of `COc1cc(-c2cc(-c3ccc(N4CCNCC4)cc3)cnc2C)cc(OC)c1OC` is reported as 3% (enzyme activity, inhibitor; 0.1 µM).
